Test results as given in ChEMBL document CHEMBL3400013, “Synthesis and biological activity evaluation of hydrazone derivatives based on a Tröger's base skeleton” (Bioorg Med Chem, 2015).
Active and inactive are the calls of the source. The calls are words filed in the database; no cut-off is given here.

System: CCRF-CEM
Experiment: Cytostatic activity against human CCRF-CEM cells after 72 hrs by MTT assay
Format: functional, cell-based
In short: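 Cells were seeded at 25,000–30,000 per well and pre-incubated for 24 h at 37°C in 5% CO2. Four-fold compound dilutions were added in duplicate and incubated for 72 h. MTT was added for 1–4 h, and formazan was dissolved in 10% aq SDS (pH 5.5) overnight at 37°C. OD was read at 540 nm. IC50 came from dose-response curves, mean ± SD of eight independent experiments.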

Row | SMILES | IC50 [nM]
1 | O=C(N/N=C/c1nccc2ccccc12)c1ccc2c3c(ccc2c1)N1Cc2c(ccc4cc(C(=O)N/N=C/c5nccc6ccccc56)ccc24)N(C3)C1 | 580

System: not listed separately
Experiment: Metal chelating activity of the compound assessed as formation of Co2+ complex by UV-vis spectrometry
Format: physicochemical

Row | SMILES | Activity
2 | O=C(N/N=C/c1nccc2ccccc12)c1ccc2c3c(ccc2c1)N1Cc2c(ccc4cc(C(=O)N/N=C/c5nccc6ccccc56)ccc24)N(C3)C1 | Active

System: Nucleic Acid
Experiment: Binding affinity to DNA (unknown origin) assessed as DNA intercalation by UV-visible spectrophotometry in presence of Fe3+
Format: nucleic-acid assay

Row | SMILES | Activity
3 | O=C(N/N=C/c1nccc2ccccc12)c1ccc2c3c(ccc2c1)N1Cc2c(ccc4cc(C(=O)N/N=C/c5nccc6ccccc56)ccc24)N(C3)C1 | Active

System: not listed separately
Experiment: Metal chelating activity of the compound assessed as formation of Fe2+ complex by UV-vis spectrometry
Format: physicochemical

Row | SMILES | Activity
4 | O=C(N/N=C/c1nccc2ccccc12)c1ccc2c3c(ccc2c1)N1Cc2c(ccc4cc(C(=O)N/N=C/c5nccc6ccccc56)ccc24)N(C3)C1 | Not Active

System: not listed separately
Experiment: Metal chelating activity of the compound assessed as formation of Ca2+ complex by UV-vis spectrometry
Format: physicochemical

Row | SMILES | Activity
5 | O=C(N/N=C/c1nccc2ccccc12)c1ccc2c3c(ccc2c1)N1Cc2c(ccc4cc(C(=O)N/N=C/c5nccc6ccccc56)ccc24)N(C3)C1 | Not Active

System: not listed separately
Experiment: Metal chelating activity of the compound assessed as formation of Cu2+ complex by UV-vis spectrometry
Format: physicochemical

Row | SMILES | Activity
6 | O=C(N/N=C/c1nccc2ccccc12)c1ccc2c3c(ccc2c1)N1Cc2c(ccc4cc(C(=O)N/N=C/c5nccc6ccccc56)ccc24)N(C3)C1 | Active

System: BJ
Experiment: Selectivity index, ratio of IC50 for human BJ cells to IC50 for human p53-/- HCT116 cells
Format: functional

Row | SMILES | Ratio IC50
7 | O=C(N/N=C/c1nccc2ccccc12)c1ccc2c3c(ccc2c1)N1Cc2c(ccc4cc(C(=O)N/N=C/c5nccc6ccccc56)ccc24)N(C3)C1 | 4

System: Candida tropicalis
Experiment: Antifungal activity against Candida tropicalis up to 200 uM after 24 to 48 hrs by broth microdilution method
Format: functional, organism-based

Row | SMILES | Activity
8 | O=C(N/N=C/c1nccc2ccccc12)c1ccc2c3c(ccc2c1)N1Cc2c(ccc4cc(C(=O)N/N=C/c5nccc6ccccc56)ccc24)N(C3)C1 | inactive

System: CCRF-CEM
Experiment: Cell cycle arrest in human CCRF-CEM cells assessed as accumulation at S phase at IC50 after 24 hrs by propidium iodide staining-based flow cytometry
Format: functional
In short: (§1)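 Cells were then fixed in 70% ethanol, washed in hypotonic citrate buffer, treated with RNase (50 µg/mL) and stained with propidium iodide. Flow cytometry used a 488 nm laser. Apoptosis was scored as the percentage of particles with propidium content below G0/G1.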

Row | SMILES | Activity [%]
9 | O=C(N/N=C/c1nccc2ccccc12)c1ccc2c3c(ccc2c1)N1Cc2c(ccc4cc(C(=O)N/N=C/c5nccc6ccccc56)ccc24)N(C3)C1 | 38.56

System: not listed separately
Experiment: Metal chelating activity of the compound assessed as formation of Cr3+ complex by UV-vis spectrometry
Format: physicochemical

Row | SMILES | Activity
10 | O=C(N/N=C/c1nccc2ccccc12)c1ccc2c3c(ccc2c1)N1Cc2c(ccc4cc(C(=O)N/N=C/c5nccc6ccccc56)ccc24)N(C3)C1 | Not Active

System: Pseudomonas aeruginosa
Experiment: Antimicrobial activity against multidrug-resistant Pseudomonas aeruginosa A/16575 up to 200 uM after 24 to 48 hrs by broth microdilution method
Format: functional, organism-based

Row | SMILES | Activity
11 | O=C(N/N=C/c1nccc2ccccc12)c1ccc2c3c(ccc2c1)N1Cc2c(ccc4cc(C(=O)N/N=C/c5nccc6ccccc56)ccc24)N(C3)C1 | inactive

System: Enterococcus faecalis
Experiment: Antimicrobial activity against Enterococcus faecalis CCM 4224 up to 200 uM after 24 to 48 hrs by broth microdilution method
Format: functional, organism-based

Row | SMILES | Activity
12 | O=C(N/N=C/c1nccc2ccccc12)c1ccc2c3c(ccc2c1)N1Cc2c(ccc4cc(C(=O)N/N=C/c5nccc6ccccc56)ccc24)N(C3)C1 | inactive

System: HCT-116
Experiment: Selectivity index, ratio of IC50 for human MRC5 cells to IC50 for human HCT116 cells
Format: functional

Row | SMILES | Ratio IC50
13 | O=C(N/N=C/c1nccc2ccccc12)c1ccc2c3c(ccc2c1)N1Cc2c(ccc4cc(C(=O)N/N=C/c5nccc6ccccc56)ccc24)N(C3)C1 | 5.7

System: CCRF-CEM
Experiment: Induction of apoptosis in human CCRF-CEM cells assessed as inhibition of RNA synthesis at IC50 after 24 hrs by propidium iodide/BrU staining by flow cytometry
Format: functional
Design: scale not given: the % may be the effect or the level left

Row | SMILES | Activity [%]
14 | O=C(N/N=C/c1nccc2ccccc12)c1ccc2c3c(ccc2c1)N1Cc2c(ccc4cc(C(=O)N/N=C/c5nccc6ccccc56)ccc24)N(C3)C1 | 44

System: Nucleic Acid
Experiment: Binding affinity to DNA (unknown origin) assessed as DNA intercalation by UV-visible spectrophotometry in presence of Ni2+
Format: nucleic-acid assay

Row | SMILES | Activity
15 | O=C(N/N=C/c1nccc2ccccc12)c1ccc2c3c(ccc2c1)N1Cc2c(ccc4cc(C(=O)N/N=C/c5nccc6ccccc56)ccc24)N(C3)C1 | Active

System: Nucleic Acid
Experiment: Binding affinity to DNA (unknown origin) assessed as DNA intercalation by UV-visible spectrophotometry in presence of Cu2+
Format: nucleic-acid assay

Row | SMILES | Activity
16 | O=C(N/N=C/c1nccc2ccccc12)c1ccc2c3c(ccc2c1)N1Cc2c(ccc4cc(C(=O)N/N=C/c5nccc6ccccc56)ccc24)N(C3)C1 | Active

System: A549
Experiment: Selectivity index, ratio of IC50 for human BJ cells to IC50 for human A549 cells
Format: functional

Row | SMILES | Ratio IC50
17 | O=C(N/N=C/c1nccc2ccccc12)c1ccc2c3c(ccc2c1)N1Cc2c(ccc4cc(C(=O)N/N=C/c5nccc6ccccc56)ccc24)N(C3)C1 | 5.4

System: Candida parapsilosis
Experiment: Antifungal activity against Candida parapsilosis up to 200 uM after 24 to 48 hrs by broth microdilution method
Format: functional, organism-based

Row | SMILES | Activity
18 | O=C(N/N=C/c1nccc2ccccc12)c1ccc2c3c(ccc2c1)N1Cc2c(ccc4cc(C(=O)N/N=C/c5nccc6ccccc56)ccc24)N(C3)C1 | inactive

System: Staphylococcus haemolyticus
Experiment: Antimicrobial activity against methicillin-resistant Staphylococcus haemolyticus A1/16568 up to 200 uM after 24 to 48 hrs by broth microdilution method
Format: functional, organism-based

Row | SMILES | Activity
19 | O=C(N/N=C/c1nccc2ccccc12)c1ccc2c3c(ccc2c1)N1Cc2c(ccc4cc(C(=O)N/N=C/c5nccc6ccccc56)ccc24)N(C3)C1 | inactive

System: not listed separately
Experiment: Metal chelating activity of the compound assessed as formation of Mg2+ complex by UV-vis spectrometry
Format: physicochemical

Row | SMILES | Activity
20 | O=C(N/N=C/c1nccc2ccccc12)c1ccc2c3c(ccc2c1)N1Cc2c(ccc4cc(C(=O)N/N=C/c5nccc6ccccc56)ccc24)N(C3)C1 | Not Active

System: Pseudomonas aeruginosa
Experiment: Antimicrobial activity against Pseudomonas aeruginosa CCM 395 up to 200 uM after 24 to 48 hrs by broth microdilution method
Format: functional, organism-based

Row | SMILES | Activity
21 | O=C(N/N=C/c1nccc2ccccc12)c1ccc2c3c(ccc2c1)N1Cc2c(ccc4cc(C(=O)N/N=C/c5nccc6ccccc56)ccc24)N(C3)C1 | inactive

System: CCRF-CEM
Experiment: Induction of apoptosis in human CCRF-CEM cells assessed as apoptotic cells at IC50 after 24 hrs by propidium iodide staining-based flow cytometry
Format: functional
In short: as §1

Row | SMILES | Activity [%]
22 | O=C(N/N=C/c1nccc2ccccc12)c1ccc2c3c(ccc2c1)N1Cc2c(ccc4cc(C(=O)N/N=C/c5nccc6ccccc56)ccc24)N(C3)C1 | 8.4
